Test results published in ChEMBL document CHEMBL1157184, “Hymenoic acid, a novel specific inhibitor of human DNA polymerase lambda from a fungus of Hymenochaetaceae sp” (Bioorg Med Chem, 2008).
The source made the active and inactive calls. The calls are words filed in the database; no cut-off is given here.

What was measured:
[1] = tested on: Escherichia coli; assay: Inhibition of Escherichia coli T4 DNA polymerase at 200 uM
Outline: (§1)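 Compound dissolved in DMSO and sonicated 30 s, then held with each polymerase (final 0.05 U) in 50 mM Tris-HCl pH 7.5, 1 mM DTT, 50% glycerol, 0.1 mM EDTA at 0 °C for 10 min. Reaction with poly(dA)/oligo(dT)12-18 and dTTP ran 60 min at 37 °C (Taq at 74 °C). Activity relative to no-compound control; means ± SEM, four independent experiments.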

[2] = target: T1, DNA polymerase alpha subunit B (Bos taurus) (UniProt Q58D13); assay: Inhibition of calf DNA polymerase alpha at 200 uM; outline: as §1
T1 sequence (whole entry): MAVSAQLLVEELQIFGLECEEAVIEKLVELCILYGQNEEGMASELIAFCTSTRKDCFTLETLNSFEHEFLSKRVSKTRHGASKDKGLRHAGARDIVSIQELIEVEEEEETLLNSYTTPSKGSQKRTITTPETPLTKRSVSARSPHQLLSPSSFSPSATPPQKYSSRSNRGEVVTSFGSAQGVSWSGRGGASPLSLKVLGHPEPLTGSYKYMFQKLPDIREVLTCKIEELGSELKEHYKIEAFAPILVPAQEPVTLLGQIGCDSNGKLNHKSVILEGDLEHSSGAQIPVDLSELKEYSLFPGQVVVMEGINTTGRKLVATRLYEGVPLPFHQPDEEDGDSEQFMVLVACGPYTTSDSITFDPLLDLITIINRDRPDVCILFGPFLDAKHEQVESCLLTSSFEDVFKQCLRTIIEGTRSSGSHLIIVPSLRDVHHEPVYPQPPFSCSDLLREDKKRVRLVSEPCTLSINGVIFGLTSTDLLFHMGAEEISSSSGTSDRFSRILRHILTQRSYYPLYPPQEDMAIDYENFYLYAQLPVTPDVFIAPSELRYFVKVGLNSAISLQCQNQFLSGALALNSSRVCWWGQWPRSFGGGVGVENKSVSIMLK

[3] = target: T2, DNA polymerase alpha catalytic subunit (Drosophila melanogaster) (UniProt P26019); assay: Inhibition of fruit fly DNA polymerase alpha at 200 uM; outline: as §1
T2 sequence (whole entry): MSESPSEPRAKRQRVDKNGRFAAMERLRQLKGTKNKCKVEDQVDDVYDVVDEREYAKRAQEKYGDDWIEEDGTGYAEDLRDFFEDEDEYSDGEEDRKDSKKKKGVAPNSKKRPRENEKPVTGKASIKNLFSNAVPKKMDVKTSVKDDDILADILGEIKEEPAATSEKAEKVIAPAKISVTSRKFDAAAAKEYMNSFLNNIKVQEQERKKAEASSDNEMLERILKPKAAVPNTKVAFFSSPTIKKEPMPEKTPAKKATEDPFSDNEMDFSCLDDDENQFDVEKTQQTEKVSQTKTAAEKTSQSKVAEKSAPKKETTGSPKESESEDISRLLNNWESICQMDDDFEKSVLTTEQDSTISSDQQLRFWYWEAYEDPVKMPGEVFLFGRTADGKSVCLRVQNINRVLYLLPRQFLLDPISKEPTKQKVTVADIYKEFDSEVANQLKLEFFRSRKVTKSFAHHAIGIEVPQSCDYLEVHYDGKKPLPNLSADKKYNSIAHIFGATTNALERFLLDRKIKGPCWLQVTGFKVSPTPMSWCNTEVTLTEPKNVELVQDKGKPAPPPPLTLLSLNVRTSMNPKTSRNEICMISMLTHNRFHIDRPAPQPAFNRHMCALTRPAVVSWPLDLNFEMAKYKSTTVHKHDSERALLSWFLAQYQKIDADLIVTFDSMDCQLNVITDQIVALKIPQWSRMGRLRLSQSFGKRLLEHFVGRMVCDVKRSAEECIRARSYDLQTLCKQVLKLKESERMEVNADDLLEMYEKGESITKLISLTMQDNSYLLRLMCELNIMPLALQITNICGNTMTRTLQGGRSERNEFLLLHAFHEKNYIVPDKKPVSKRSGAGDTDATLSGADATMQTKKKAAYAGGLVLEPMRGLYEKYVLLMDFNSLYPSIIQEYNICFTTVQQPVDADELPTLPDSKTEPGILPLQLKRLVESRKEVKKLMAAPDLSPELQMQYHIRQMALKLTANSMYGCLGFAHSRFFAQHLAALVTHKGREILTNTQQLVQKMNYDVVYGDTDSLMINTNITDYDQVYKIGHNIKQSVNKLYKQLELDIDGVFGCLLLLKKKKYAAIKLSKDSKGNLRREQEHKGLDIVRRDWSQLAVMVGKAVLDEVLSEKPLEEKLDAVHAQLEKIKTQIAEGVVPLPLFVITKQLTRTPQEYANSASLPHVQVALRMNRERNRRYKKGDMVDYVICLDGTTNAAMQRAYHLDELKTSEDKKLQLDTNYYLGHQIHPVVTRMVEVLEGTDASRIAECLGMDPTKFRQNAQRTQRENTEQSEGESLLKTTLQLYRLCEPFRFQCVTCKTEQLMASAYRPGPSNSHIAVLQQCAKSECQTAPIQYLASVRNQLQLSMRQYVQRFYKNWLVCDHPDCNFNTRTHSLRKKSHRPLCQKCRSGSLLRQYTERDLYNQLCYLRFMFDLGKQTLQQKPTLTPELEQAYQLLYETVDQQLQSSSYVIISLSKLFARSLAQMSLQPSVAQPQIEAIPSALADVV

[4] = tested on: Escherichia coli; assay: Inhibition of Escherichia coli DNA polymerase I Klenow fragment at 200 uM; outline: as §1
[5] = tested on: Drosophila melanogaster; assay: Inhibition of fruit fly DNA polymerase beta at 200 uM; outline: as §1

- Activity [1]: inactive
- Activity [2]: inactive
- Activity [3]: inactive
- Activity [4]: inactive
- Activity [5]: inactive
SMILES: C/C(=C\CC[C@H](C)C(=O)O)[C@H]1CC[C@H](C(=O)O)CC1
